Active and inactive are the calls of the source. The rule behind the calls is not given here.
Columns and labels:
[1] = target: T1, Monoglyceride lipase (Homo sapiens) (UniProt Q99685); experiment: Reversible inhibition of human recombinant MAGL at 1 uM pre-incubated for 5 mins before MAGL substrate 4-NPA addition followed by 10 fold dilution and measured after 10 mins
T1 sequence (whole entry): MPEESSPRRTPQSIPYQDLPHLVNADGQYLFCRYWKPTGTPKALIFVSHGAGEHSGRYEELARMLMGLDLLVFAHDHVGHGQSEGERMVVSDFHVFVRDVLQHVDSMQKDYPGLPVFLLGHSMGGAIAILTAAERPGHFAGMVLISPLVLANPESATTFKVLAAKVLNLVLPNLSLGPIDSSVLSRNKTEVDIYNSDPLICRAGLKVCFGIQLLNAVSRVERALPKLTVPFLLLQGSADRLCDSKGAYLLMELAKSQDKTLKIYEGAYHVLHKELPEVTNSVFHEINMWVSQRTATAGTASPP
Summary of the method: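 Human MAGL was preincubated with 1 μM inhibitor and then diluted 10-fold to a final 0.1 μM. Percent inhibition after dilution was compared with direct 1 μM and 0.1 μM samples to judge reversibility.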

Mus musculus [2] = experiment: Antidepressant activity in ICR mouse model of reserpine-induced depression assessed as reduction in fear at 4 to 16 mg/kg, sc for 6 days followed by reserpine injection 2 hrs after last compound dose and measured after 2 hrs; assay type: functional, organism-based
Summary of the method: (§1)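 In mice, depression was induced with reserpine 4 mg/kg, and the compound was given s.c. at 4, 8 or 16 mg/kg. Controls received phosphate buffer alone. Awakening, finger contact, fear, head touch, autonomous movement, straight and eyelid closure were scored. Data are mean ± SD of 3 independent experiments.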

[3] = Growth inhibition of mouse L929 cells at 20 uM incubated for 24 to 72 hrs relative to control; assay type: cell-based; conditions: read-out: GI
Summary of the method: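 Mouse fibroblast L929 cells were exposed to the compound, including 20 μM, for 24, 48 and 72 h. Growth inhibition was read against control, from 3 independent experiments.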

[4] = Half life in Sprague-Dawley rat plasma at 10 mg/kg, ig measured over 1 to 300 mins post dose by LC-MS/MS analysis; assay type: ADME, organism-based; conditions: po
[5] = Tmax in Sprague-Dawley rat brain at 10 mg/kg, ig measured over 5 to 720 mins post dose by LC-MS/MS analysis
[6] = Protein binding in rat plasma at 20 to 500 ng/mL by ultracentrifugation assay; assay type: ADME, cell-free; conditions: read-out: PPB (converted)
Summary of the method: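 Binding to rat plasma proteins was measured by ultracentrifugation across 20–500 ng/mL of compound.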

Monoglyceride lipase = target: T2, Monoglyceride lipase (Homo sapiens, UniProt Q99685); experiment: Competitive inhibition of human recombinant MAGL at 31.25 nM to 125 nM pre-incubated for 5 mins before MAGL substrate addition and further incubated for 10 mins
T2 sequence (Q99685 whole entry): T1 sequence (whole entry)
Summary of the method: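 Mode of inhibition was assessed from Michaelis–Menten kinetics run at several inhibitor concentrations. Enzyme activity was plotted against substrate concentration and fitted to a mixed-model inhibition (competitive, uncompetitive and noncompetitive terms), giving Vmax, Km and α.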

[7] = target: T3, Fatty-acid amide hydrolase 1 (Homo sapiens, UniProt O00519); experiment: Inhibition of human recombinant FAAH pre-incubated for 5 mins before substrate addition and further incubated for 30 mins by fluorescence assay
T3 sequence (O00519 whole entry): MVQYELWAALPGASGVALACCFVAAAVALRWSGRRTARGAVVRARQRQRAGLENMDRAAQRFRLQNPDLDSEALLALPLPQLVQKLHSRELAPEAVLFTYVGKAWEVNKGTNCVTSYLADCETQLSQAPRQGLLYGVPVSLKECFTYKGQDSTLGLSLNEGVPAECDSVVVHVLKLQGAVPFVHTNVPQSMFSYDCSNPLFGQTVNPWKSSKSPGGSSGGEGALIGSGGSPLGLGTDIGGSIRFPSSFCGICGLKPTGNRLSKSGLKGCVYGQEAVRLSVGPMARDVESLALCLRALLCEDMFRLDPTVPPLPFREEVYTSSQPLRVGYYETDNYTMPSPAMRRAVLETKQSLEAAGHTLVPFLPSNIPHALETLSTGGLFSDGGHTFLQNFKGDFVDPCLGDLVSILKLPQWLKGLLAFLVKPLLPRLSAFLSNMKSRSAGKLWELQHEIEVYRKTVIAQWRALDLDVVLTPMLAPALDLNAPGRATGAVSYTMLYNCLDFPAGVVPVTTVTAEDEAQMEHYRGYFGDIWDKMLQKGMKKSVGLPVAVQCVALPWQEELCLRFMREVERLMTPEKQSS

Homo sapiens = species on record: Homo sapiens; experiment: Selectivity index, ratio of IC50 for inhibition of human recombinant FAAH to IC50 for inhibition of human recombinant MAGL
[8] = AUC (0 to infinity) in Sprague-Dawley rat plasma at 10 mg/kg, iv measured over 1 to 300 mins post dose by LC-MS/MS analysis; assay type: ADME, organism-based; set-up: dose 10 mg/kg, time infinity, route intravenous; conditions: in vivo
[9] = Stability in human liver microsomes assessed as parent compound remaining level at 100 uM pre-incubated for 5 mins before NADPH addition and measured after 60 mins by UPLC-MS/MS analysis; assay type: ADME, Microsome; conditions: read-out: Stability
Summary of the method: (§2)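 Liver microsomes from human, mouse and rat were incubated with the compound. Remaining parent compound was followed at several time points up to 60 min and expressed as percent remaining.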

[10] = target: T1, Monoglyceride lipase (Homo sapiens); experiment: Reversible inhibition of human recombinant MAGL pre-incubated for up to 60 mins before MAGL substrate addition and further incubated for 10 mins
Summary of the method: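 The inhibitor was preincubated with MAGL for 0, 30 or 60 min before substrate was added to start the reaction. IC50 (nM) was determined at each preincubation time, from 3 independent experiments.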

Mus musculus [11] = experiment: Antidepressant activity in ICR mouse model of reserpine-induced depression assessed as immobility time at 5 mg/kg, ig by tail suspension test (reference value: 132.38 +/- 44.51 secs); assay type: functional
[12] = AUC (0 to infinity) in Sprague-Dawley rat plasma at 10 mg/kg, ig measured over 1 to 300 mins post dose by LC-MS/MS analysis; assay type: ADME, organism-based; set-up: dose 10 mg/kg, route […], time infinity; conditions: in vivo, po
[13] = AUC (0 to t) in Sprague-Dawley rat brain at 10 mg/kg, ig measured over 5 to 720 mins post dose by LC-MS/MS analysis; conditions: in vivo
[14] = Stability in rat liver microsomes assessed as parent compound remaining level at 100 uM pre-incubated for 5 mins before NADPH addition and measured after 60 mins by UPLC-MS/MS analysis; assay type: ADME, Microsome; conditions: read-out: Stability; summary of the method: as §2
Mus musculus [15] = experiment: Antidepressant activity in ICR mouse model of reserpine-induced depression assessed as reduction in autonomous movement at 4 to 16 mg/kg, sc for 6 days followed by reserpine injection 2 hrs after last compound dose and measured after 2 hrs; assay type: functional, organism-based; summary of the method: as §1
[16] = AUC (0 to infinity) in Sprague-Dawley rat brain at 10 mg/kg, ig measured over 5 to 720 mins post dose by LC-MS/MS analysis; conditions: in vivo
[17] = AUC (0 to t) in Sprague-Dawley rat plasma at 10 mg/kg, iv measured over 1 to 300 mins post dose by LC-MS/MS analysis; assay type: ADME, organism-based; conditions: in vivo
Mus musculus [18] = experiment: Antidepressant activity in ICR mouse model of reserpine-induced depression assessed as reduction in head touch at 4 to 16 mg/kg, sc for 6 days followed by reserpine injection 2 hrs after last compound dose and measured after 2 hrs; assay type: functional, organism-based; summary of the method: as §1

inhibition [1]: Active | half-life [4]: 4.96 h | Tmax [5]: 0.667 h | fraction unbound [6]: 0.229 | Ki (Monoglyceride lipase): 13.4 nM | IC50 [7]: > 100000 nM | Ratio IC50 (Homo sapiens): 6780 | AUC [8]: 82362.19 µg·min/L | remaining at 1 h, 100 µM [9]: 88.5% | inhibition [10]: Active | AUC [12]: 17791.86 µg·min/L | AUCt [13]: 3582.71 µg·min/L | remaining at 1 h, 100 µM [14]: 17.3% | AUC [16]: 3720.04 µg·min/L | AUCt [17]: 80893 µg·min/L
SMILES: O=C(Nc1cccc(Cl)c1)C1CCN(C(=O)c2ccc3ccccc3c2)CC1
Activity (Mus musculus [2]): Active | inhibition at 20 µM [3]: 8.6% | Time (Mus musculus [11]): 89.87 s | Activity (Mus musculus [15]): Active | Activity (Mus musculus [18]): Active

— ChEMBL document CHEMBL4613273, “Discovery of Aryl Formyl Piperidine Derivatives as Potent, Reversible, and Selective Monoacylglycerol Lipase Inhibitors” (J Med Chem, 2020)
